The values that follow come from publication PMC3411050 (The Journal of Biological Chemistry, 2012).

The target of data set [1] is T1, T. californica nAChR (Tetronarce californica, UniProt P02710+P02712+P02714+P02718). The format is binding, Torpedo californica. As to conditions: Torpedo nAChR, from two-site IC50 values.
The target of data set [2] is human muscle-type nAChR, adult form (α1β1ϵδ) (Homo sapiens, UniProt P02708+P11230+Q04844+Q07001). The format is cell-based. Conditions: human muscle-type nAChR in oocytes; washing for 2 min. The method, boiled down:
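Human α1, β1, δ and ε (adult) or γ (fetal) subunit cDNAs were injected into the oocyte nucleus, and two-electrode voltage clamp was run 2–3 days later. Cells received 5 s pulses of 5 μM ACh every 2 min. After stabilization, the test compound was applied at varied concentrations for at least 1 min, the ACh response was retested, and recovery was followed over several minutes.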

Another data set has as its target GABAA receptor α1β3γ2 (Rattus norvegicus, UniProt P18508+P62813+P63079). The experiment in a line: Two-electrode voltage clamp on recombinant GABAA receptors in Xenopus oocytes. The format is cell-based. As to conditions: up to 100 μM. A general note: In two-electrode clamp one electrode senses voltage and the other passes current.
A further data set deals with GABAA receptor α2β3γ2 (Rattus norvegicus, UniProt P18508+P23576+P63079). Described as above. As to conditions: up to 10 μM. The format is cell-based.
The target of a further data set is T2, 5-HT3A receptor (Homo sapiens, UniProt P46098).
T2 sequence (P46098 24-478): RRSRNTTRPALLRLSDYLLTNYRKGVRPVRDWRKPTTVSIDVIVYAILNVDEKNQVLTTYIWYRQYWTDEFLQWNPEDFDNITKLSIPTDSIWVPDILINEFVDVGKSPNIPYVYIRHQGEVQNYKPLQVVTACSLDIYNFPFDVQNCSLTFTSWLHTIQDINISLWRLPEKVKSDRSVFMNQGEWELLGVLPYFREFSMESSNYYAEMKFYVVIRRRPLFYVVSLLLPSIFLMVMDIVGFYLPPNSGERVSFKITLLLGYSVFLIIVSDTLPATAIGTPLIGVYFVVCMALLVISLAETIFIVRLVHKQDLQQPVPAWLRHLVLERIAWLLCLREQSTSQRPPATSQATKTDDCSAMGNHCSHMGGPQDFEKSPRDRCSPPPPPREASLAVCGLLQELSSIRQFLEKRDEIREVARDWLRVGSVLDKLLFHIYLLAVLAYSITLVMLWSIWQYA
The experiment in a line: Current recording on 5-HT3 receptors in Xenopus oocytes. Conditions: concentrations up to 10 μM. The format is cell-based. The method in brief:
(§1)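 Human 5-HT3A (with 5-HT3B for the heteromer) subunit cRNA was transcribed in vitro from cDNA and injected into Xenopus oocytes. Currents were recorded 1–4 days after injection.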

Another data set addresses T3, 5-HT3AB receptor (Homo sapiens, UniProt O95264+P46098).
T3 sequence (P46098 24-478): T2 sequence (P46098 24-478)
T3 sequence (O95264 22-441): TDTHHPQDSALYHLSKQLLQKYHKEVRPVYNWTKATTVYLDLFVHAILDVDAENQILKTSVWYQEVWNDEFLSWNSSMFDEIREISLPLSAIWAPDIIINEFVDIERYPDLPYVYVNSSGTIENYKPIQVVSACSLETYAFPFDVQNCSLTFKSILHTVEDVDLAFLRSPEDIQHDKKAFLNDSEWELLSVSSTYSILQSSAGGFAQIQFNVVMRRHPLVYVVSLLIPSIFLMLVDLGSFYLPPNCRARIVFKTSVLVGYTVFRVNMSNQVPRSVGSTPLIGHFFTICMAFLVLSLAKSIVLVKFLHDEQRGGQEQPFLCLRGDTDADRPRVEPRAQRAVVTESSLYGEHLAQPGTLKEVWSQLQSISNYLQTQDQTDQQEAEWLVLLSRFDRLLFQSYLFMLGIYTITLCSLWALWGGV
Described as above. The format is cell-based. Conditions: concentrations up to 10 μM. The method in brief: as §1

For data set [3], the system named is adult male mice of BALB/c line. The experiment in a line: Lethal effect of azemiopsin on mice. The format is in vivo, mouse. Conditions: intraperitoneal injection, solution in water, doses 2–10 mg/kg. The method in brief:
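Adult male BALB/c mice (18–22 g) were kept on a 12/12-h light/dark cycle with food and water ad libitum. The test compound, dissolved in water, was given intraperitoneally at 2, 2.7, 4, 8 and 10 mg/kg body weight.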

In data set [4] the target is T1, T. californica nAChR. Conditions: read-out: IC50, inhibition of α-bungarotoxin binding; cited from earlier work.
In data set [5] the target is T4, Human α7 nAChR (Homo sapiens, UniProt P36544). As to conditions: read-out: IC50, inhibition of α-bungarotoxin binding; cited from earlier work.
Data set [6] concerns the target T4, Human α7 nAChR. Conditions: read-out: IC50, inhibition of α-bungarotoxin binding.
The next data set addresses L. stagnalis AChBP (Lymnaea stagnalis, UniProt P58154). Conditions: read-out: IC50, inhibition of α-bungarotoxin binding.
For a further data set, the target named is T5, A. californica AChBP (Aplysia californica, UniProt Q8WSF8).
T5 sequence (Q8WSF8 18-236 limits assumed): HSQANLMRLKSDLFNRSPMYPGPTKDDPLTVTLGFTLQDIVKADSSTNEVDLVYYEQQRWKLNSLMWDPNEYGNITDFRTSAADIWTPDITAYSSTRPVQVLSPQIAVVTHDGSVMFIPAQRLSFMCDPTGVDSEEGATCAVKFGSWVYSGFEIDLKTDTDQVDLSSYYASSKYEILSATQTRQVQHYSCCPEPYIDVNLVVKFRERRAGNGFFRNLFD
Conditions: read-out: IC50, inhibition of α-bungarotoxin binding.

Read-outs that look alike come from different tables or passages of the source. Where no end group is shown, it is not given here.

T1 sequence (P02710 25-461): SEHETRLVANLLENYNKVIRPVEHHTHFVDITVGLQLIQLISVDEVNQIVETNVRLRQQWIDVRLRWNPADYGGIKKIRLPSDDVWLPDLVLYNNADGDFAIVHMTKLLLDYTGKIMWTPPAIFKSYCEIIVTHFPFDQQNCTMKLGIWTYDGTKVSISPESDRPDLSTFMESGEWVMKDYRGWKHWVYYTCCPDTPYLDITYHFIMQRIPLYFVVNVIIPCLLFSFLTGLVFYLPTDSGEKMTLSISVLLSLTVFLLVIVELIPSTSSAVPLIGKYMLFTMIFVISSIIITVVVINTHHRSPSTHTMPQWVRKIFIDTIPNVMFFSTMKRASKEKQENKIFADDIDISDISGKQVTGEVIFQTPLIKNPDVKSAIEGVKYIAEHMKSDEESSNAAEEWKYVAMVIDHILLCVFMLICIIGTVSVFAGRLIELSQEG
T1 sequence (P02712 25-493 partner): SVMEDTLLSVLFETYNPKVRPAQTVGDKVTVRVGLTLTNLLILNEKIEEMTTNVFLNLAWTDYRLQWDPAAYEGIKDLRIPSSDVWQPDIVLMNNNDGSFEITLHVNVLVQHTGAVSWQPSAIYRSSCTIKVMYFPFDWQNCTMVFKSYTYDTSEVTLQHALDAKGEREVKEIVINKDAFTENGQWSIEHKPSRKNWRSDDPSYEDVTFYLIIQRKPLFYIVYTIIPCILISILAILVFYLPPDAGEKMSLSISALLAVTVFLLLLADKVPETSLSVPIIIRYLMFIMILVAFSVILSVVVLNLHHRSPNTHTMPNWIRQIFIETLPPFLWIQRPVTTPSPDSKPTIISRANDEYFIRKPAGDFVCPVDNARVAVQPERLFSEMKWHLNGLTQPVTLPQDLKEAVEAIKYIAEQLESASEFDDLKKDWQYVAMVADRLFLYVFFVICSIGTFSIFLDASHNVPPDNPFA
T1 sequence (P02714 18-506): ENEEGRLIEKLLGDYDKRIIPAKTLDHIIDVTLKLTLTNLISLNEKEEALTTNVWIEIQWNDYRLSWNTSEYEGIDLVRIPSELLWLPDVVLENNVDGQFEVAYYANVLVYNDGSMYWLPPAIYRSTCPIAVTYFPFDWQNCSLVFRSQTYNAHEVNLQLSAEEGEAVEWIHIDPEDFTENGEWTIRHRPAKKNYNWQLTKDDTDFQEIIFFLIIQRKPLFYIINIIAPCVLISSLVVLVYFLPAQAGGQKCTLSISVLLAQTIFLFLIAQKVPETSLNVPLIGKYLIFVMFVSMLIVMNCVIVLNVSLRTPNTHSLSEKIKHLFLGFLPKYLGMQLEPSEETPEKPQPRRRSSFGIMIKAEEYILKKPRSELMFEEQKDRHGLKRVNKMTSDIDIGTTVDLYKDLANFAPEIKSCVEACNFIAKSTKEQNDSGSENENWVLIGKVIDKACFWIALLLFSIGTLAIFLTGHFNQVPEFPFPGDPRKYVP
T1 sequence (P02718 22-522): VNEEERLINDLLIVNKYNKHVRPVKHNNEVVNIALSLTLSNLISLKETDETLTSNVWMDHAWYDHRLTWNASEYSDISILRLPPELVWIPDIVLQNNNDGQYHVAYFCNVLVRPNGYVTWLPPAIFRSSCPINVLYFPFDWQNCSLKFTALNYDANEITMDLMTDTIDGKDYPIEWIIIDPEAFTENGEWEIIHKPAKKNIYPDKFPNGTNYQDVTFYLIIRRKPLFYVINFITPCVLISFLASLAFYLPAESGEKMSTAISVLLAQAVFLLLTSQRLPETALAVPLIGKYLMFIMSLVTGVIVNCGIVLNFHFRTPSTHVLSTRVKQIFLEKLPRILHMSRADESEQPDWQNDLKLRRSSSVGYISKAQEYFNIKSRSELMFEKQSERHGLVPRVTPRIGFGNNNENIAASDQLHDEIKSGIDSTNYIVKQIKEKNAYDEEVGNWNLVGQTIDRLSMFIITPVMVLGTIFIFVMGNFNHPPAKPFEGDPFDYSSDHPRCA
T4 sequence (P36544 23-502): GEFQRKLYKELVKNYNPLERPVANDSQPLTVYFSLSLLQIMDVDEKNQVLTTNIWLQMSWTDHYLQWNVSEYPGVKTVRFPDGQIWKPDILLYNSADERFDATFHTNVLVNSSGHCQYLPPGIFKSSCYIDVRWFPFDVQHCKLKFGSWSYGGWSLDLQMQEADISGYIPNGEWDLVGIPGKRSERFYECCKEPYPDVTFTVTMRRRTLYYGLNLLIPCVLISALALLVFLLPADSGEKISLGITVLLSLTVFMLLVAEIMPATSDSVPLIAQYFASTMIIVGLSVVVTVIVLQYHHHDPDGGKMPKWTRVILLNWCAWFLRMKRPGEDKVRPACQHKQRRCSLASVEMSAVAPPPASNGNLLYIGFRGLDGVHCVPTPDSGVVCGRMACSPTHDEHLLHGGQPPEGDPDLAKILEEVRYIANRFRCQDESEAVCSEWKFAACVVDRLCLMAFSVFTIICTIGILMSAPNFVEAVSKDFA
human muscle-type nAChR, adult form (α1β1ϵδ), sequence (P02708 21-457): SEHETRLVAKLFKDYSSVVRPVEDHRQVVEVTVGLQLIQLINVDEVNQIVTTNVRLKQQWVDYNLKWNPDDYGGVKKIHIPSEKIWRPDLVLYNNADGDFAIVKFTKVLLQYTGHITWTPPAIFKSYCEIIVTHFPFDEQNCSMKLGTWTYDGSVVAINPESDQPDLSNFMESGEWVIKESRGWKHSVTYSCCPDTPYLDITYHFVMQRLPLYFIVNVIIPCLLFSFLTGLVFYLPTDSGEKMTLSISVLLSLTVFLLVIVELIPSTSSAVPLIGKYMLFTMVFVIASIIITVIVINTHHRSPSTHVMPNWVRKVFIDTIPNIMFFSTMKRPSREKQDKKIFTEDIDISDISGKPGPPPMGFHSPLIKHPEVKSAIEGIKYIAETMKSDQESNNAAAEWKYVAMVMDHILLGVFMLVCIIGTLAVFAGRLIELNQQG
human muscle-type nAChR, adult form (α1β1ϵδ), sequence (P11230 24-501 partner): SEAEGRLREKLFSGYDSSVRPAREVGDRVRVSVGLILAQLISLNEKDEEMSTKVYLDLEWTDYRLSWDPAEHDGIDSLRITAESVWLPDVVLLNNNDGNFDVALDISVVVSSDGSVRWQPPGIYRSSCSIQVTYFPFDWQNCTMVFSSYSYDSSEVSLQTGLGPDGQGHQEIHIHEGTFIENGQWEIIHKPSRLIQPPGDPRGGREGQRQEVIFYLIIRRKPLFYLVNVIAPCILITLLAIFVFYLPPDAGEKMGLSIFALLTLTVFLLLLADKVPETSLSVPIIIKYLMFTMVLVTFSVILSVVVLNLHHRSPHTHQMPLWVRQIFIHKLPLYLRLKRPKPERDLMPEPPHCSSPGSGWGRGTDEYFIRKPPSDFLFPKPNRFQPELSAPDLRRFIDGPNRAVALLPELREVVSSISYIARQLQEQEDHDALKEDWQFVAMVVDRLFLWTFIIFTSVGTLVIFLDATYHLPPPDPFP
human muscle-type nAChR, adult form (α1β1ϵδ), sequence (Q04844 21-493): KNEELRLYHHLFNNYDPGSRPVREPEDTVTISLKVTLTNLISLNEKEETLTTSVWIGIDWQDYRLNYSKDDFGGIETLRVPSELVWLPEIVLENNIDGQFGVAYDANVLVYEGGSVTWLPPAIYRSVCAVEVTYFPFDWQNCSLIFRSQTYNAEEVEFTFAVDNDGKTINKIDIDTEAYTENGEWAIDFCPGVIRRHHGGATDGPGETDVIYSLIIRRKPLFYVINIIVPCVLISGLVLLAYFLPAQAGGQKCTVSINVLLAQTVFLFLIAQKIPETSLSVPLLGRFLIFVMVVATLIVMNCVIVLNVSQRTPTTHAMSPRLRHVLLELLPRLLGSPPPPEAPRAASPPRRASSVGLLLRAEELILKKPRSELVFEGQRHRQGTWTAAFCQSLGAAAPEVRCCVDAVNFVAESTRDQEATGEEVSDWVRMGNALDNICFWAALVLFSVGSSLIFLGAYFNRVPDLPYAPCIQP
human muscle-type nAChR, adult form (α1β1ϵδ), sequence (Q07001 22-517): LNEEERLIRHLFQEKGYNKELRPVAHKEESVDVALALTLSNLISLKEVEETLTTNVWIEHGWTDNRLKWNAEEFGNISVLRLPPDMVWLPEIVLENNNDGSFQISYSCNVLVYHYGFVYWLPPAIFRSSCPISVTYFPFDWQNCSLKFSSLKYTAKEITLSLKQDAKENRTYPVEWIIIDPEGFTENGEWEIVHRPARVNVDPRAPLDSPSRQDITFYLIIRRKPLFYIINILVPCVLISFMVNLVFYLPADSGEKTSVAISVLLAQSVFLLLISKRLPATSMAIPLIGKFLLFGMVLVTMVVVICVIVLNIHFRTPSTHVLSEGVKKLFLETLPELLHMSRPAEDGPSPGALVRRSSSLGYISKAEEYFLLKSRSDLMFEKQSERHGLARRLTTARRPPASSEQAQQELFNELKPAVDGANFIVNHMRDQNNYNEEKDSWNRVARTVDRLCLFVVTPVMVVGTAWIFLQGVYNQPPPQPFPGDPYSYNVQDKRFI
L. stagnalis AChBP, sequence (P58154 20-229): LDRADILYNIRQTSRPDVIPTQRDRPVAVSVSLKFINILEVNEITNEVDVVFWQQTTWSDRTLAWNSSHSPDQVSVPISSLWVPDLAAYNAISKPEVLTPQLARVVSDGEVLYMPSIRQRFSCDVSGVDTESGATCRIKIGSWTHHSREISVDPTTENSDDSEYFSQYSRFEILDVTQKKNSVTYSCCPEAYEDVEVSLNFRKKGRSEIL

As usually defined, the LD50 is the dose at which mortality reaches 50%. A higher LD50 goes with a less toxic substance. DNWWPKPPHQGPRPPRPRPKP [Azemiopsin]: on T. californica nAChR [1], the “difference in the affinity between the two binding sites (α1/γ and α1/δ)” value is reported as 27 fold. The “recovery of the ACh response after washing out the toxin” value in [2] is on record as “complete recovery”. For the same substance, the “effect on GABAA receptor currents” value on GABAA receptor α1β3γ2 and at GABAA receptor α2β3γ2 was “no significant effects” each time. The “effect at 5-HT3A receptors” value at 5-HT3A receptor is given as “no effects”. Further, the “effect at 5-HT3AB receptors” value at 5-HT3AB receptor is listed as “no effects”. In [3], this substance had an LD50 of 2.6 ± 0.3 mg/kg.

One may read the IC50 as the concentration that inhibits the measured activity by half. On to Neurotoxin II Naja oxiana, for which the 50% inhibitory concentration (IC50) with T. californica nAChR [4] is 0.003 µM; in the data set with Human α7 nAChR [5], greater than 4 µM.

Turning to α-Cobratoxin, the IC50 with Human α7 nAChR [6] worked out at 0.105 ± 0.01 µM; in the data set with L. stagnalis AChBP, 0.002 ± 0.0002 µM; with A. californica AChBP it was 0.058 ± 0.002 µM.
